Reference: ChEMBL document CHEMBL1134335, “Structure-activity relationships of pyridoxal phosphate derivatives as potent and selective antagonists of P2X1 receptors” (J Med Chem, 2001)
Activity calls are given as the source filed them. No cut-off for these calls is given here.

Key:
[1] = molecular target: T1, P2X purinoceptor 3 (Rattus norvegicus, UniProt P49654); test: Inhibition of inward ion current elicited by ATP was determined at recombinant P2X3 receptor expressed in Xenopus oocytes; assay type: functional, cell-based, Oocyte
T1 sequence (P49654 whole entry): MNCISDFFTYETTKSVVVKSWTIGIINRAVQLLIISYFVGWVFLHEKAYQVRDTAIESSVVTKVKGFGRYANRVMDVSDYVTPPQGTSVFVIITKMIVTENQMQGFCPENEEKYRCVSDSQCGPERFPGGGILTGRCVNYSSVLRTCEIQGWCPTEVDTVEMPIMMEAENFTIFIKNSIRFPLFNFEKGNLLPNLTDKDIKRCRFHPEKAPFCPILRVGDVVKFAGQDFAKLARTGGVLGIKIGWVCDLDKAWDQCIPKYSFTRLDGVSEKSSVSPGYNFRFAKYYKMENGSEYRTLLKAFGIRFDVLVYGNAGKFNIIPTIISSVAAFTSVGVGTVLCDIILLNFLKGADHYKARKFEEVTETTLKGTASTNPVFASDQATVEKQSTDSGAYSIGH

[2] = molecular target: T2, P2X purinoceptor 7 (Homo sapiens) (UniProt Q99572); test: Percentage inhibition of ATP-induced K+ efflux (cation free) in adherent HEK293 cells expressing human P2X7 receptor; assay type: functional, cell-based; settings: concentration not given here
T2 sequence (whole entry): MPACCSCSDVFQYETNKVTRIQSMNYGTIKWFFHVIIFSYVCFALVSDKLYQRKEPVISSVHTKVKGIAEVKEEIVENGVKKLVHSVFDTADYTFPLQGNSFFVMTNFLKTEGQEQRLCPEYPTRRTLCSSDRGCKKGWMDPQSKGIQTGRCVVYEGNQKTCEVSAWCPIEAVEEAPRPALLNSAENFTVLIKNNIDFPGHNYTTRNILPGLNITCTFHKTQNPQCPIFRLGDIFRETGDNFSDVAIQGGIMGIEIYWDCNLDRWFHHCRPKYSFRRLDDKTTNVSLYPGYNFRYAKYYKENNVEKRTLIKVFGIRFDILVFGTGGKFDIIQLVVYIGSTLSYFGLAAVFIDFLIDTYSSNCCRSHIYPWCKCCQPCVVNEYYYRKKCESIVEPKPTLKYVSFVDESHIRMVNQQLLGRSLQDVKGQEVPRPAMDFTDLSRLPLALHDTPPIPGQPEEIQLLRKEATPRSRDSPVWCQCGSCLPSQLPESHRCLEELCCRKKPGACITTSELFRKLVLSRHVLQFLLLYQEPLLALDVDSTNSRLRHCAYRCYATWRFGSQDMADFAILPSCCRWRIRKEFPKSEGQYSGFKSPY
Outline: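 Adherent HEK293 cells stably expressing human P2X7, in divalent cation-free saline (no added MgCl₂ or CaCl₂; pH 7.5). Pretreated with 30 µM compound, then 3 mM ATP for 10 min at 37 °C. Residual cell K⁺ was extracted in 10% HNO₃ for 2 h and measured by atomic absorbance against untreated cells. n=3, each in duplicate.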

[3] = molecular target: T2, P2X purinoceptor 7 (Homo sapiens); test: Percent inhibition of ATP-induced K+ efflux (ethidium influx) in suspended HEK293 cells expressing human P2X7 receptor; assay type: functional, cell-based; settings: concentration not given here
Outline: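 Trypsinised HEK293 cells stably expressing human P2X7 were suspended in divalent cation-free saline in a stirred cuvette at 37 °C with 20 µM ethidium bromide. Cells were treated with 30 µM compound, then 300 µM ATP.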

[4] = molecular target: T2, P2X purinoceptor 7 (Homo sapiens); test: Percent inhibition of ATP-induced K+ efflux (with cations) in adherent HEK293 cells expressing human P2X7 receptor; assay type: functional, cell-based; settings: concentration not given here
Outline: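 Adherent HEK293 cells stably expressing human P2X7, grown to 90% confluence, in saline with 1 mM MgCl₂ and 1.5 mM CaCl₂ (pH 7.5). Pretreated with 30 µM compound, then 3 mM ATP for 10 min at 37 °C. Cell K⁺ was extracted in 10% HNO₃ for 2 h and read by atomic absorbance relative to untreated cells. n=3, each in duplicate.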

[5] = molecular target: T3, P2X purinoceptor 1 (Rattus norvegicus, UniProt P47824); test: Inhibition of inward ion current elicited by ATP at P2X1 receptor expressed in Xenopus oocytes; assay type: functional, cell-based, Oocyte
T3 sequence (P47824 whole entry): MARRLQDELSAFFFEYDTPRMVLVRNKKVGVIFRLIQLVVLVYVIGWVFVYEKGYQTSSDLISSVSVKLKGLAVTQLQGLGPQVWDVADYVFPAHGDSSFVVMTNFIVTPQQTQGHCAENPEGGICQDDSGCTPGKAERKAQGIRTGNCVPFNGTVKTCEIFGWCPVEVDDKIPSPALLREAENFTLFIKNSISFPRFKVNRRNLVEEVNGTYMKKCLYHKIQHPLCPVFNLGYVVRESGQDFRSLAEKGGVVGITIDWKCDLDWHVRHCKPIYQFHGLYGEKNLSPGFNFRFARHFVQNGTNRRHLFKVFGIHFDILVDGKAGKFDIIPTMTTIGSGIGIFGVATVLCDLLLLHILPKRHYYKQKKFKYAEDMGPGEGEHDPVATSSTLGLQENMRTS

[6] = molecular target: T4, P2X purinoceptor 2 (Rattus norvegicus, UniProt P49653); test: Inhibition of inward ion current elicited by ATP at P2X2 receptor expressed in Xenopus oocytes; assay type: functional, cell-based, Oocyte
T4 sequence (P49653 whole entry): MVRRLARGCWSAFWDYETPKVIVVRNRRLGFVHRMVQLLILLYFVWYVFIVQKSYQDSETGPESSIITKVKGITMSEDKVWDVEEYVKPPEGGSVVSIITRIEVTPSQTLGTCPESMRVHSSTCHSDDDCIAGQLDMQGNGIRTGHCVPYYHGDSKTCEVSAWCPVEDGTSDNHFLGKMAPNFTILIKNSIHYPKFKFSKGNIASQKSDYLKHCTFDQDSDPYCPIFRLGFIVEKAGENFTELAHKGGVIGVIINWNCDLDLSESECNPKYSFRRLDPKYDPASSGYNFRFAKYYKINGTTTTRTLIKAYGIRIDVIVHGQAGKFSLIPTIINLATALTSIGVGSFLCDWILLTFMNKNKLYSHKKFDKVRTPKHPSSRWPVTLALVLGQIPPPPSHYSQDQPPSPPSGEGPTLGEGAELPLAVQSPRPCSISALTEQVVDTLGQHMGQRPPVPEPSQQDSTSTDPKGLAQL

[7] = molecular target: P2Y purinoceptor 1 (Meleagris gallopavo, UniProt P49652); test: Inhibition of 10 nM 2-MeS-ADP-stimulated phospholipase C in turkey erythrocyte membranes using [3H]inositol; assay type: functional, cell membranes
Chain of P2Y purinoceptor 1 (P49652 whole entry): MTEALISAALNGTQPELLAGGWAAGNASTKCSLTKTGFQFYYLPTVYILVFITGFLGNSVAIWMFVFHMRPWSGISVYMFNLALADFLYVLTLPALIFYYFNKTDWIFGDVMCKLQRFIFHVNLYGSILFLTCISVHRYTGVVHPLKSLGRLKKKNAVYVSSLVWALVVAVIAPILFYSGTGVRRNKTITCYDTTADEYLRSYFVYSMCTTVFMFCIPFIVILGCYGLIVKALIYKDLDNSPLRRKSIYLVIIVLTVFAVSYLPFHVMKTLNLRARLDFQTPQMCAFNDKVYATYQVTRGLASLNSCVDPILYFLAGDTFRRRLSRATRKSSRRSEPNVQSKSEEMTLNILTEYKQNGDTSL
Outline: (§1)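 Turkey erythrocytes labelled 18-24 h at 37 °C with 2-[³H]myo-inositol in inositol-free DMEM, then lysed hypotonically (5 mM sodium phosphate pH 7.4, 5 mM MgCl₂, 1 mM EGTA) to make ghosts. Ghosts were incubated 5 min at 30 °C in pH 7.0 Hepes/KCl buffer with 1 µM GTPγS and 10 nM 2-MeSADP. Total [³H]inositol phosphates were measured by anion-exchange chromatography; 3-8 independent determinations.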

[8] = molecular target: T5, P2X purinoceptor 3 (Rattus norvegicus) (UniProt P49654); test: Inhibition of inward ion current elicited by ATP at P2X3 receptor expressed in Xenopus oocytes; IA means inactive; assay type: functional, cell-based; settings: Oocyte
T5 sequence (whole entry): T1 sequence (P49654 whole entry)

[9] = molecular target: T6, P2X purinoceptor 2 (Rattus norvegicus) (UniProt P49653); test: Inhibition of inward ion current elicited by ATP at P2X2 receptor expressed in Xenopus oocytes; IA means inactive; assay type: functional, cell-based; settings: Oocyte
T6 sequence (whole entry): T4 sequence (P49653 whole entry)

[10] = molecular target: P2Y purinoceptor 1 (Meleagris gallopavo) (UniProt P49652); test: Inhibition of 10 nM 2-MeS-ADP-stimulated phospholipase C in turkey erythrocyte membranes using [3H]inositol; IA means inactive; assay type: functional, cell membranes; outline: as §1
Chain of P2Y purinoceptor 1 (Meleagris gallopavo) (P49652 whole entry): as above

[11] = molecular target: T7, P2X purinoceptor 1 (Rattus norvegicus) (UniProt P47824); test: Inhibition of inward ion current elicited by ATP at P2X1 receptor expressed in Xenopus oocytes at 10 uM; assay type: functional, cell-based; settings: Oocyte
T7 sequence (whole entry): T3 sequence (P47824 whole entry)

[12] = molecular target: T7, P2X purinoceptor 1 (Rattus norvegicus); test: Inhibition of inward ion current elicited by ATP at P2X1 receptor expressed in Xenopus oocytes; IA means inactive; assay type: functional, cell-based; settings: Oocyte
[13] = molecular target: P2X purinoceptor 4 (Rattus norvegicus, UniProt P51577); test: Inhibition of inward ion current elicited by ATP at rat P2X4 receptor (mutant type); assay type: functional
[14] = molecular target: T8, P2X purinoceptor 4 (Rattus norvegicus, UniProt P51577); test: Inhibition of inward ion current elicited by ATP at rat P2X4 receptor (wild type); assay type: functional
T8 sequence (P51577 whole entry): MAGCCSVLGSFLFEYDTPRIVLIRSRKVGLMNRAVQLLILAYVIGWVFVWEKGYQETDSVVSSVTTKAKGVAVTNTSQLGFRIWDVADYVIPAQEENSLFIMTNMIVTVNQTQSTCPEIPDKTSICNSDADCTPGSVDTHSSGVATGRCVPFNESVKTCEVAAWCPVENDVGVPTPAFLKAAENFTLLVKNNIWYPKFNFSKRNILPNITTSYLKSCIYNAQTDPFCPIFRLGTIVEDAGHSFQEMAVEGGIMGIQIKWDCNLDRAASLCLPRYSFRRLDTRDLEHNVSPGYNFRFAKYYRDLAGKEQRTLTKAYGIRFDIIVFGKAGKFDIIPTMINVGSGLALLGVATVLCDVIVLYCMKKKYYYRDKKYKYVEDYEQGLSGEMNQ

[15] = molecular target: T9, P2X purinoceptor 6 (Rattus norvegicus, UniProt P51579); test: Inhibition of inward ion current elicited by ATP at rat P2X6 receptor (mutant type); assay type: functional
Target sequence in this assay (P51579 whole entry, looked up): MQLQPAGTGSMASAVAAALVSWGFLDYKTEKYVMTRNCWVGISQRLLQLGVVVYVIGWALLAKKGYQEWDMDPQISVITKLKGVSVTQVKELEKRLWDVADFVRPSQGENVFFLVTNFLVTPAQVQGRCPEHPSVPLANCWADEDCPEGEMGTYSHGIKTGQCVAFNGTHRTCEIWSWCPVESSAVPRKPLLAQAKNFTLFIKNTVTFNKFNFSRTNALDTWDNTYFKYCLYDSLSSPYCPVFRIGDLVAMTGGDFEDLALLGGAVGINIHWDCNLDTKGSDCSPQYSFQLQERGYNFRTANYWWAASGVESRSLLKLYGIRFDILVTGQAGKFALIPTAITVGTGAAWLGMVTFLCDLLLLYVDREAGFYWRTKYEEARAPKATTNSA

[16] = molecular target: T9, P2X purinoceptor 6; test: Inhibition of inward ion current elicited by ATP at rat P2X6 receptor (wild type); assay type: functional
Target sequence in this assay (P51579 whole entry): as the sequence (P51579 whole entry, looked up) above

| Structure (SMILES) | IC50 [1] | IC50 [5] | IC50 [6] | IC50 [7] | Inhibition activity [10] | further results |
| --- | --- | --- | --- | --- | --- | --- |
| Cc1ncc2c(c1O)COP(=O)(O)OC2 | – | – | – | – | inactive | IA [8]: inactive; IA [9]: inactive |
| Cc1nc(/N=N/c2ccccc2)c(COP(=O)(O)O)c(COP(=O)(O)O)c1O | – | – | – | > 100 µM | – | inhibition [11]: 50% |
| Cc1nc(/N=N/c2ccccc2)c2c(c1O)COP(=O)(O)OC2 | – | – | – | – | inactive | IA [12]: inactive |
| Cc1nc(/N=N/c2cc(S(=O)(=O)O)ccc2Cl)c2c(c1O)COP(=O)(O)OC2 | – | – | – | – | – | inhibition [11]: 43% |
| Cc1ncc(COP(=O)(O)O)c(COP(=O)(O)O)c1O | – | – | – | – | inactive | IA [12]: inactive |
| Cc1nc(/N=N/c2cc(S(=O)(=O)O)ccc2S(=O)(=O)O)c2c(c1O)COP(=O)(O)OC2 | – | – | – | – | inactive | inhibition [2]: -5%; inhibition [3]: 17%; inhibition [4]: -1%; IA [9]: inactive |

Further lines, with some results ahead:

| IC50 [1] | IC50 [5] | IC50 [6] | IC50 [7] | Inhibition activity [10] | Structure (SMILES) | further results |
| --- | --- | --- | --- | --- | --- | --- |
| 0.34 µM | 0.012 µM | 1.1 µM | 46 µM | – | Cc1nc(/N=N/c2cc(S(=O)(=O)O)ccc2S(=O)(=O)O)c(CP(=O)(O)O)c(C=O)c1O | inhibition [2]: 28%; inhibition [3]: 100%; inhibition [4]: 51% |
| 0.14 µM | 0.0094 µM | 11.9 µM | 100 µM | – | Cc1nc(/N=N/c2ccc(C(=O)O)cc2)c(COP(=O)(O)O)c(C=O)c1O | – |
| 0.33 µM | 0.037 µM | 0.486 µM | – | – | Cc1nc(/N=N/c2cc(C(=O)O)ccc2C(=O)O)c(CP(=O)(O)O)c(C=O)c1O | – |
| 0.036 µM | 0.012 µM | 0.948 µM | 27 µM | – | Cc1nc(/N=N/c2ccc(P(=O)(O)O)cc2)c(CP(=O)(O)O)c(C=O)c1O | – |
| 0.24 µM | 0.099 µM | 1.6 µM | 16.6 µM | – | Cc1nc(/N=N/c2ccc(S(=O)(=O)O)cc2S(=O)(=O)O)c(COP(=O)(O)O)c(C=O)c1O | IC50 [13]: 2.6 µM; IC50 [14]: > 500 µM; IC50 [15]: 2 µM; IC50 [16]: > 500 µM |
